Measured values: ChEMBL document CHEMBL3580554, “Design, synthesis, and anticonvulsant activity of new hybrid compounds derived from 2-(2,5-dioxopyrrolidin-1-yl)propanamides and 2-(2,5-dioxopyrrolidin-1-yl)butanamides” (J Med Chem, 2015)

Assays:
Mus musculus [1] = test: Anticonvulsant activity in Swiss mouse assessed as protection against seizures at 300 mg/kg, ip dosed 0.25 hrs before initiation of maximal electroconvulsions by maximal electroshock test; format: functional
In short: (§1)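 Mice were dosed i.p. at a fixed 300 or 100 mg/kg (6 Hz: 100 mg/kg only). Protection was then scored against MES, sc PTZ or 6 Hz seizures at pretreatment times of 0.25, 0.5, 1 and 2 h. Groups were four mice, scored as number protected / number tested. This also gives the time course and time of peak effect.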

Mus musculus [2] = test: Anticonvulsant activity in Swiss mouse assessed as protection against seizures at 300 mg/kg, ip dosed 0.5 hrs before initiation of maximal electroconvulsions by maximal electroshock test; format: functional; in short: as §1
Mus musculus [3] = test: Anticonvulsant activity in Swiss mouse assessed as protection against seizures at 300 mg/kg, ip dosed 1 hr before initiation of maximal electroconvulsions by maximal electroshock test; format: functional; in short: as §1
Mus musculus [4] = test: Anticonvulsant activity in Swiss mouse assessed as protection against seizures at 300 mg/kg, ip dosed 2 hrs before initiation of maximal electroconvulsions by maximal electroshock test; format: functional; in short: as §1
Mus musculus [5] = test: Anticonvulsant activity in Swiss mouse assessed as protection against seizures at 100 mg/kg, ip dosed 0.25 hrs before initiation of maximal electroconvulsions by maximal electroshock test; format: functional; in short: as §1
Mus musculus [6] = test: Anticonvulsant activity in Swiss mouse assessed as protection against seizures at 100 mg/kg, ip dosed 0.5 hrs before initiation of maximal electroconvulsions by maximal electroshock test; format: functional; in short: as §1
Mus musculus [7] = test: Anticonvulsant activity in Swiss mouse assessed as protection against seizures at 100 mg/kg, ip dosed 1 hr before initiation of maximal electroconvulsions by maximal electroshock test; format: functional; in short: as §1
Mus musculus [8] = test: Anticonvulsant activity in Swiss mouse assessed as protection against seizures at 100 mg/kg, ip dosed 2 hrs before initiation of maximal electroconvulsions by maximal electroshock test; format: functional; in short: as §1
Liver microsome = test: Drug level in human liver microsomes treated with 50 uM 1-(1-Oxo-1-{4-[3-(trifluoromethyl)phenyl]piperazin-1-yl}-propan-2-yl)pyrrolidine-2,5-dione assessed as compound formation in presence of NADPH regeneration system pre-incubated at 37 degC for 5 min and measured 2 hrs after post NADPH system addition by UPLC and LC-MS/MS method; format: ADME
In short: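 The compound was incubated 2 h with human liver microsomes. Metabolites were detected by full-scan chromatogram and identified by LC/MS from their [M+H]+ molecular masses.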

Mus musculus [9] = species on record: Mus musculus; test: Protective index, ratio of neurotoxic TD50 in Swiss mouse by Chimney test to anticonvulsant ED50 in Swiss mouse measured at 0.5 hrs of time to peak effect by maximal electroshock test
In short: (§2)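 Protective index was calculated as TD50 (chimney test, mouse, i.p.) divided by ED50 from the matching MES, sc PTZ or 6 Hz test, both taken at the time of peak effect.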

Mus musculus [10] = test: Anticonvulsant activity in ip dosed Swiss mouse assessed as protection against seizures measured at 0.5 hrs of time to peak effect by maximal electroshock test; format: functional
In short: (§3)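 Median effective doses (ED50, mg/kg) were determined i.p. in mice at the time of peak effect in the MES, sc PTZ or 6 Hz tests. Only compounds giving at least 50% protection at 100 mg/kg in that test were taken forward.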

Mus musculus [11] = test: Anticonvulsant activity in ip dosed Swiss mouse assessed as protection against seizures measured at 0.5 hrs of time to peak effect by subcutaneous pentylenetetrazole seizure test; format: functional; in short: as §3
Mus musculus [12] = test: Anticonvulsant activity in ip dosed Swiss mouse assessed as protection against seizures measured at 0.5 hrs of time to peak effect by 6 Hz test by 6 Hz psychomotor seizure test; format: functional; in short: as §3
[13] = Toxicity in ip dosed Swiss mouse assessed as induction of motor performance impairment measured within 60 seconds measured at 0.5 hrs of time to peak effect by Chimney test; format: organism-based; details: in vivo
In short: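 Neurotoxicity was measured i.p. in mice by the chimney test for motor impairment. It was given as the median neurotoxic dose (TD50, mg/kg) at the time of peak effect.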

Mus musculus [14] = species on record: Mus musculus; test: Protective index, ratio of neurotoxic TD50 in Swiss mouse by Chimney test to anticonvulsant ED50 in Swiss mouse measured at 0.5 hrs of time to peak effect by 6 Hz test by 6 Hz psychomotor seizure test; format: functional; in short: as §2
Mus musculus [15] = test: Anticonvulsant activity in ip dosed Swiss mouse assessed as protection against seizures measured at 0.25 hrs of time to peak effect by maximal electroshock test; format: functional; in short: as §3
Rattus norvegicus [16] = species on record: Rattus norvegicus; test: Inhibition of [125I]omega-conotoxin GVIA binding to N-type calcium channel in rat cerebral cortex synaptosomes at 100 uM incubated for 30 mins by scintillation counting based radioligand displacement assay; format: subcellular
Rattus norvegicus [17] = species on record: Rattus norvegicus; test: Inhibition of [3H]BTX binding to sodium channel site 2 in rat cerebral cortex synaptosomes at 100 uM incubated for 60 mins by scintillation counting based radioligand displacement assay; format: subcellular
In short: (§4)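 Synaptoneurosomal preparations from rat cerebral cortex were used. The read-out was inhibition of specific [3H]BTX binding to the voltage-sensitive sodium channel (site 2), expressed as % inhibition of control specific binding. Compounds were tested at 1, 10, 100 and 500 μM. Inhibition above 50% was taken as significant.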

Rattus norvegicus [18] = species on record: Rattus norvegicus; test: Inhibition of [3H]BTX binding to sodium channel site 2 in rat cerebral cortex synaptosomes at 10 uM incubated for 60 mins by scintillation counting based radioligand displacement assay; format: subcellular; in short: as §4
Rattus norvegicus [19] = species on record: Rattus norvegicus; test: Inhibition of [3H]BTX binding to sodium channel site 2 in rat cerebral cortex synaptosomes at 1 uM incubated for 60 mins by scintillation counting based radioligand displacement assay; format: subcellular; in short: as §4
Rattus norvegicus [20] = species on record: Rattus norvegicus; test: Inhibition of [3H]BTX binding to sodium channel site 2 in rat cerebral cortex synaptosomes at 500 uM incubated for 60 mins by scintillation counting based radioligand displacement assay; format: subcellular; in short: as §4

SMILES	Activity (Mus musculus [1]) [%]	Activity (Mus musculus [2]) [%]	Activity (Mus musculus [3]) [%]	Activity (Mus musculus [4]) [%]	Activity (Mus musculus [5]) [%]	Activity (Mus musculus [6]) [%]	Activity (Mus musculus [7]) [%]	Activity (Mus musculus [8]) [%]	also measured
CCC(C(=O)N1CCN(c2ccccc2F)CC1)N1C(=O)CCC1=O (racemic)	100	100	50	0	0	0	0	0	
CC(C(=O)N1C=CN(c2cccc(C(F)(F)F)c2)CC1)N1C(=O)CCC1=O (stereo not drawn)									Drug metabolism (Liver microsome): metabolite_detected
CC(C(=O)N1CCN(c2ccccc2Cl)CC1)N1C(=O)CCC1=O (racemic)	0	0	25	0					
CC(C(=O)N1CCN(c2ccc(C(F)(F)F)cc2)CC1)N1C(=O)CCC1=O (racemic)	25	25	0	0					
O=C(C(CO)N1C(=O)CC(O)C1=O)N1C=CN(c2cccc(C(F)(F)F)c2)CC1 (stereo not drawn)									Drug metabolism (Liver microsome): metabolite_detected
CCC(C(=O)N1CCN(c2ccccc2C(F)(F)F)CC1)N1C(=O)CCC1=O (racemic)	25	25	0	0					
COC[C@@H](NC(C)=O)C(=O)NCc1ccccc1 [LACOSAMIDE]									Ratio TD50/ED50 (Mus musculus [9]): 3.6; ED50 (Mus musculus [10]): 9.4 mg/kg; ED50 (Mus musculus [11]): > 500 mg/kg; ED50 (Mus musculus [12]): 6.4 mg/kg; TD50 at 0.5 h [13]: 33.7 mg/kg; Ratio TD50/ED50 (Mus musculus [14]): 5.26
CCC(C(=O)N1CCN(c2ccc(Cl)cc2)CC1)N1C(=O)CCC1=O (racemic)	0	0	25	25					
CC(C(=O)N1CCN(c2ccc(O)c(C(F)(F)F)c2)CC1)N1C(=O)CCC1=O (stereo not drawn)									Drug metabolism (Liver microsome): metabolite_detected
CCC(C(=O)N1CCN(c2ccccc2)CC1)N1C(=O)CCC1=O (racemic)	75	75	75	25	25	25	0	0	ED50 (Mus musculus [15]): 149 mg/kg
CCC(C(=O)N1CCN(c2ccc(F)cc2)CC1)N1C(=O)CCC1=O (racemic)	0	25	25	0					
CC1(C)O[C@@H]2[C@@H](CO[C@@]3(COS(N)(=O)=O)OC(C)(C)O[C@@H]23)O1									inhibition (Rattus norvegicus [16]): 3.1%
COc1cccc(N2CCN(C(=O)C(C)N3C(=O)CCC3=O)CC2)c1 (racemic)	75	50	0	0	25	0	0	0	
CC(C(=O)N1CCOCC1)N1C(=O)CCC1=O (racemic)	0	0	0	0					
CC(C(=O)N1CCN(c2ccc(Cl)cc2)CC1)N1C(=O)CCC1=O (racemic)	100	100	0	0	50	25	0	0	
CC(C(=O)N1CCN(c2ccccc2F)CC1)N1C(=O)CCC1=O (racemic)	100	50	50	25	75	0	0	0	ED50 (Mus musculus [15]): 151 mg/kg
CCC(C(=O)N1CCN(c2cccc(F)c2)CC1)N1C(=O)CCC1=O (racemic)	75	100	75	0	0	0	0	0	
CC(C(=O)N1CCN(c2ccc(F)cc2)CC1)N1C(=O)CCC1=O (racemic)	100	50	25	50	75	0	0	0	ED50 (Mus musculus [15]): 130 mg/kg
CC(C(=O)N1CCN(c2ccccc2)CC1)N1C(=O)CCC1=O (racemic)	100	50	50	0	50	0	0	0	ED50 (Mus musculus [15]): 164 mg/kg
Cc1cccc(N2CCN(C(=O)C(C)N3C(=O)CCC3=O)CC2)c1 (racemic)	100	50	0	0	0	0	0	0	
CCC(C(=O)N1CCN(c2cccc(OC)c2)CC1)N1C(=O)CCC1=O (racemic)	25	0	0	0					
NC(=O)N1c2ccccc2C=Cc2ccccc21									inhibition (Rattus norvegicus [17]): 17.4%; inhibition (Rattus norvegicus [18]): 4.6%; inhibition (Rattus norvegicus [19]): 2.7%; inhibition (Rattus norvegicus [20]): 33.6%
CCCC(CCC)C(=O)O [VALPROIC ACID]									ED50 (Mus musculus [12]): 130 mg/kg
CCC(C(=O)N1CCN(c2ccc(C(F)(F)F)cc2)CC1)N1C(=O)CCC1=O (racemic)	25	0	0	0					
CCC(C(=O)N1CCN(c2cccc(C)c2)CC1)N1C(=O)CCC1=O (racemic)	100	100	75	0	50	0	0	0	
CC(C(=O)N1CCN(c2cccc(F)c2)CC1)N1C(=O)CCC1=O (racemic)	100	50	75	100	75	0	0	0	ED50 (Mus musculus [15]): 137 mg/kg
CCC(C(=O)N1CCN(c2ccccc2Cl)CC1)N1C(=O)CCC1=O (racemic)	50	25	50	0					
CCC(C(=O)N1CCOCC1)N1C(=O)CCC1=O (racemic)	0	0	0	0					
O=C(C(CO)N1C(=O)CCC1O)N1CCN(c2cccc(C(F)(F)F)c2)CC1 (stereo not drawn)									Drug metabolism (Liver microsome): metabolite_detected
CCC(C(=O)N1CCN(c2cccc(Cl)c2)CC1)N1C(=O)CCC1=O (racemic)	75	50	100	25	50	50	0	0	ED50 (Mus musculus [10]): 138 mg/kg
